{"data": "Measured values pooled from the literature", "target": "Protein kinase C eta type (PRKCH, Homo sapiens, UniProt P24723)", "note": "Lines come from different studies, so protocols differ."}
{"SMILES": "COc1ncccc1-c1cnn2ccc(N3CCN(C(=O)OC(C)C)CC3)nc12", "observed": "binding", "method": "competition with immobilised ligand", "tested at": "1 µM", "measurement": "remaining binding", "result": "49%"}
{"SMILES": "COc1cc(Nc2ncc(F)c(Nc3ccc4c(n3)NC(=O)C(C)(C)O4)n2)cc(OC)c1OC", "observed": "binding", "tested at": "10 µM", "measurement": "inhibition", "result": "0%"}
{"SMILES": "Cn1cc(-c2cccc(N3CCc4c(sc5c4CC(C)(C)C5)C3=O)c2CO)cc(Nc2ccncn2)c1=O", "observed": "enzyme activity", "action": "inhibitor", "tested at": "1 µM", "measurement": "inhibition", "result": "20%"}
{"SMILES": "N#CC1(c2ccccn2)CCN(Cc2cc(C(=O)O)c(=O)n3ccccc23)CC1", "observed": "cell-free assay", "method": "competition with immobilised ligand", "tested at": "1 µM", "measurement": "remaining binding", "result": "100%"}
{"SMILES": "Cc1nn(C)cc1-c1nc2c(N3CCN(Cc4ccc(Cl)cc4)CC3)c(Cl)cnc2[nH]1", "observed": "binding", "method": "competition with immobilised ligand", "tested at": "1 µM", "measurement": "remaining binding", "result": "100%"}
{"SMILES": "Cn1cc(-c2cc(F)cc(N3CCn4c(cc5c4CCCC5)C3=O)c2CO)cc(Nc2ccc(N3CCN(C4COC4)CC3)cn2)c1=O", "observed": "enzyme activity", "action": "inhibitor", "tested at": "0.1 µM", "measurement": "inhibition", "result": "4%"}
{"SMILES": "Cn1cncc1[C@](O)(COc1ccc(C#N)cc1-c1ccc(OC(F)(F)F)cc1)c1ccc(C#N)cc1", "observed": "cell-free assay", "method": "competition with immobilised ligand", "tested at": "1 µM", "measurement": "remaining binding", "result": "94%"}
{"SMILES": "Nc1ncc(-c2nc(N3CCOCC3)nc(N3CCOCC3)n2)c(C(F)F)n1", "observed": "cell-free assay", "method": "competition with immobilised ligand", "tested at": "10 µM", "measurement": "remaining binding", "result": "91%"}
